In ChEMBL document CHEMBL1132620, “Piperazine imidazo[1,5-a]quinoxaline ureas as high-affinity GABAA ligands of dual functionality” (J Med Chem, 1999):
Calls of active or inactive are those of the source. No cut-off for these calls is given here.

Legend:
[1] = biological target: T1, GABA-A receptor; anion channel (Rattus norvegicus) (UniProt O09028+P15431+P18506+P18508+P19969+P20236+P23574+P23576+P28471+P28473+P30191+P62813+P63079+P63138+Q91ZM7+Q9ES14); experiment: Shift in [35S]TBPS binding to GABA-A Benzodiazepine receptor of rat brain membrane
[2] = Half-life after po dose of 5.01 mg/kg in rats; assay type: ADME, organism-based; parameters: dose 5.01 mg/kg, route oral; details: rat, in vivo
[3] = biological target: T2, GABA-A receptor; alpha-1/beta-2/gamma-2 (Homo sapiens) (UniProt P14867+P47870+P18507); experiment: (§1) In vitro GABA-mediated chloride current in A293 cells expressing GABA-A benzodiazepine receptor alpha-1-beta-2-gamma-2 subunits at 5 uM; assay type: functional, cell-based; details: HEK293
[4] = tested on: Rattus norvegicus; experiment: Mean number of shocks produced by the compound in rats at a dose of 3 mg/kg was determined by vogel's punished licking assay; assay type: functional
Method in brief: (§2)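 Vogel punished licking test in rats; number of shocks accepted recorded per dose group (n 6–10); each dose compared with the 0 mg/kg group of the same experiment by Wilcoxon rank sum test.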

[5] = organism: Mus musculus; experiment: Ability to antagonize the muscle relaxation effect in mice caused by a benzodiazepine full agonist, triazolam.; assay type: functional
Method in brief: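 Muscle relaxation induced by triazolam; test compound and triazolam given separately, traction scored 30 min after dosing; ED50 for blocking the relaxant effect.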

[6] = Area under curve was determined for the compound after iv dose of 5.06 in rats; assay type: ADME, organism-based; details: rat, in vivo
[7] = biological target: T2, GABA-A receptor; alpha-1/beta-2/gamma-2 (Homo sapiens); experiment: as §1; assay type: functional, cell-based; details: HEK293; remark: listed apart in the source
[8] = Maximum serum concentration was determined for the compound after po dose of 5.01 mg/kg in rats; assay type: ADME, organism-based; parameters: dose 5.01 mg/kg, route oral; details: rat
[9] = tested on: Rattus norvegicus; experiment: Mean number of shocks produced by the compound in rats at a dose of 1 mg/kg was determined by vogel's punished licking assay; assay type: functional; method in brief: as §2
[10] = Area under curve was determined for the compound after po dose of 5.01 mg/kg in rats; assay type: ADME, organism-based; parameters: dose 5.01 mg/kg, route oral; details: rat, in vivo
[11] = Half-life after iv dose of 5.06 mg/kg in rats; assay type: ADME, organism-based; parameters: dose 5.06 mg/kg, route intravenous; details: rat, in vivo
[12] = biological target: GABA-A receptor; anion channel; experiment: (§3) Displacement of [3H]flunitrazepam from GABA-A benzodiazepine receptor of rat cortical membranes; assay type: cell membranes, Membrane
Method in brief: (§4)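 Rat membranes incubated 60 min at 4 °C with [3H]flunitrazepam, 50 µg membrane protein and graded test drug in 200 µL containing NaCl, 10 mM Hepes/Tris pH 7.4 and 1 mM MgCl2; bound ligand separated by rapid filtration on GF/B; mean affinity, SE ≤10% of mean.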

[13] = tested on: Rattus norvegicus; experiment: Mean number of shocks produced by the compound in rats at a dose of 0.3 mg/kg was determined by vogel's punished licking assay; assay type: functional; method in brief: as §2
[14] = tested on: Rattus norvegicus; experiment: Mean number of shocks produced by the compound in rats at a dose of 10 mg/kg was determined by vogel's punished licking assay; assay type: functional; method in brief: as §2
[15] = tested on: Rattus norvegicus; experiment: Mean number of shocks produced by the compound in rats at a dose of 0 mg/kg was determined by vogel's punished licking assay; assay type: functional; method in brief: as §2
[16] = tested on: Rattus norvegicus; experiment: Mean number of shocks produced by CDPZ in rats at a dose of 12 mg/kg was determined by vogel's punished licking assay; assay type: functional; method in brief: as §2
[17] = Total plasma clearance Clp was determined for the compound after iv dose of 5.06 mg/kg in rats; assay type: ADME, organism-based; parameters: dose 5.06 mg/kg, route intravenous; details: rat, read-out: Clp (converted)
[18] = tested on: Mus musculus; experiment: In vivo acute electroshock physical dependence activity in mice; Inactive; assay type: functional, organism-based
[19] = Time at which Cmax was reached was determined for the compound after po dose of 5.01 mg/kg in rats; assay type: ADME, organism-based; parameters: dose 5.01 mg/kg, route oral; details: rat, in vivo
Method in brief: (§5)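 Male Sprague–Dawley rats dosed orally with compound in a solution formulation, n = 3–4 per compound; serum drug concentrations measured over time, lower limit of quantitation 50 ng/mL. Tmax reported as the range of observed values across animals.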

[20] = tested on: Rattus norvegicus; experiment: In vivo efficacy evaluated for ability to antagonize metrazole induced clonic convulsions in rat after ip injection; assay type: functional
[21] = Oral bioavailability at a dose of 5.01 mg/kg in rats; assay type: ADME, organism-based; details: rat, in vivo
[22] = biological target: T1, GABA-A receptor; anion channel (Rattus norvegicus); experiment: as §3; assay type: cell membranes; parameters: concentration or dose not given beside the values; details: Membrane, concentration not given here; method in brief: as §4
[23] = tested on: Mus musculus; experiment: In vivo efficacy is evaluated by percent control of cerebellar GMP levels in (drug+stress) treated mice/mice under stress; assay type: functional; parameters: concentration or dose not given beside the values
Method in brief: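 Male CF-1 mice given drug orally in vehicle 122 before electric footshock stress, controls given vehicle (1 mL/100 g); killed 30 min after treatment; cerebellum homogenized in 1% perchloric acid, iced 30 min, boiled 5 min, spun 17000g 20 min; supernatant cGMP by radioimmunoassay, expressed as % of stress control.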

[24] = tested on: Mus musculus; experiment: In vivo acute electroshock physical dependence activity in mice; Not active.; assay type: functional, organism-based
[25] = tested on: Rattus norvegicus; experiment: Geller-cook activity was determined using wilcoxon signed rank test on punished schedule at dose 1 mg/kg.; assay type: functional
Method in brief: (§6)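 Geller–Cook conflict schedule with punished and nonpunished response rates recorded per treatment; 6 animals per dose, controls 12–17; each dose compared to its own control by Wilcoxon signed rank test, p < 0.05.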

[26] = tested on: Rattus norvegicus; experiment: Geller-cook activity was determined using wilcoxon signed rank test on punished schedule at dose 0.3 mg/kg.; assay type: functional; method in brief: as §6
[27] = tested on: Rattus norvegicus; experiment: Geller-cook activity was determined using wilcoxon signed rank test on punished schedule at dose 3 mg/kg.; assay type: functional; method in brief: as §6
[28] = Half-life after iv dose of 4.74 mg/kg in rats; assay type: ADME, organism-based; parameters: dose 4.74 mg/kg, route intravenous; details: rat, in vivo
[29] = biological target: GABA A receptor alpha-3/beta-2/gamma-2 (Homo sapiens) (UniProt P47870+P18507+P34903); experiment: In vitro GABA-mediated chloride current in A293 cells expressing GABA-A benzodiazepine receptor alpha-3-beta-2-gamma-2 subunits at 5 uM; assay type: functional, cell-based; details: HEK293
[30] = tested on: Rattus norvegicus; experiment: Total plasma clearance was determined for the compound after iv dose of 4.74 mg/kg in rats; assay type: ADME, organism-based; parameters: dose 4.74 mg/kg, route intravenous; details: in vivo
[31] = tested on: Rattus norvegicus; experiment: Mean number of shocks in vogel''s punished licking assay in rats by 3 mg/kg Diazepam; assay type: functional; method in brief: as §2
[32] = tested on: Rattus norvegicus; experiment: Geller-cook activity was determined using wilcoxon signed rank test on non punished schedule at dose 0.3 mg/kg.; assay type: functional; method in brief: as §6
[33] = tested on: Rattus norvegicus; experiment: Geller-cook activity was determined using wilcoxon signed rank test on non punished schedule at dose 1 mg/kg.; assay type: functional; method in brief: as §6
[34] = tested on: Rattus norvegicus; experiment: Area under curve was determined for the compound after iv dose of 4.74 mg/kg in rats; assay type: ADME, organism-based; parameters: dose 4.74 mg/kg, route intravenous; details: in vivo
[35] = tested on: Rattus norvegicus; experiment: Geller-cook activity was determined using wilcoxon signed rank test on non punished schedule at dose 3 mg/kg.; assay type: functional; method in brief: as §6
[36] = biological target: T1, GABA-A receptor; anion channel (Rattus norvegicus); experiment: Inhibition of [35S]TBPS binding to GABA-A Benzodiazepine receptor of rat brain membranes; assay type: cell membranes; details: Membrane
[37] = Half-life after po dose of 5.46 mg/kg in rats; assay type: ADME, organism-based; parameters: dose 5.46 mg/kg, route oral; details: rat, in vivo
[38] = Area under curve was determined for the compound after po dose of 5.46 mg/kg in rats; assay type: ADME, organism-based; parameters: dose 5.46 mg/kg, route oral; details: rat, in vivo
[39] = Maximum serum concentration after po dose of 5.46 mg/kg in rats; assay type: ADME, organism-based; parameters: dose 5.46 mg/kg, route oral; details: rat
[40] = Time at which Cmax was reached was determined for the compound after po dose of 5.46 mg/kg in rats; assay type: ADME, organism-based; parameters: dose 5.46 mg/kg, route oral; details: rat, in vivo; method in brief: as §5
[41] = biological target: T1, GABA-A receptor; anion channel (Rattus norvegicus); details: Membrane

Shift [1] | Change in Cl- current [3] | Change in Cl- current [7] | Ki [12] [nM] | inhibition [22] [%] | Structure (SMILES) | Mean no. of shocks [4] | ED50 [5] [mg/kg] | Mean no. of shocks [9] | Mean no. of shocks [13] | Mean no. of shocks [14] | Mean no. of shocks [15] | Mean no. of shocks [16] | ED50 [20] [mg/kg] | Control [23] [%] | Acute electroshock activity [24] | other results
0.37 | 0.4 | 1.05 | 16.7 | 45 | C[C@H]1CN(C(=O)N2Cc3c(C(=O)OC(C)(C)C)ncn3-c3ccc(Cl)cc32)C[C@H](C)N1 | 5.6 | > 30 | 5.2 | 3.9 | 8.8 | 3.3 | 14.8 | 7.4 | 69 | – | half-life [2]: 2.4 h; AUC [6]: 5.01 µg·h/mL; Cmax [8]: 0.66 µg/mL; AUC [10]: 2.62 µg·h/mL; half-life [11]: 1.5 h; clearance [17]: 1.07 L/h/kg; Acute electroshock activity [18]: inactive; Tmax [19]: 0.25 h; bioavailability [21]: 54%
-0.06 | -0.2 | 1 | 4.48 | 86 | C[C@@H]1CN(C(=O)N2Cc3c(C(=O)OC(C)(C)C)ncn3-c3ccc(Cl)cc32)C[C@H](C)N1C | 18 | 7 | 7 | 8 | 18 | 8.4 | – | 14.8 | 36 | inactive | Gellar cook activity [25]: 53; Gellar cook activity [26]: 22; Gellar cook activity [27]: 65; half-life [28]: 0.57 h; Change in Cl- current [29]: 1; Clp [30]: 2.71 L/h/kg; Mean no. of shocks [31]: 13; Gellar cook activity [32]: 38; Gellar cook activity [33]: 56; AUC [34]: 3.57 µg·h/mL; Gellar cook activity [35]: 36
– | 0.38 | – | 2.56 | – | CC(C)(C)OC(=O)c1ncn2c1CN(C(=O)N1CCCC1)c1cc(Cl)ccc1-2.CCCC(=O)O | – | 14 | – | – | – | – | – | 29.7 | 105 | inactive | Shift [36]: 0.53; half-life [37]: 7.6 h; AUC [38]: 3.68 µg·h/mL; Cmax [39]: 0.33 µg/mL; Tmax [40]: 1 h
– | 0.04 | – | – | – | CC(C)n1c(=O)c2c(-c3noc(C4CC4)n3)ncn2c2ccccc21 [PANADIPLON] | – | 1.7 | – | – | – | – | – | 1.6 | 87 | inactive | Shift [41]: 0.06
-0.97 | -0.32 | 0.9 | 5.16 | 85 | CC(C)N1[C@H](C)CN(C(=O)N2Cc3c(C(=O)OC(C)(C)C)ncn3-c3ccc(Cl)cc32)C[C@@H]1C | 5 | > 30 | 5.3 | 6.3 | <3.4 | 6.6 | 26 | 35.3 | 52 | inactive | –
